Active and inactive are the calls of the source. The calls are words filed in the database; no cut-off is given here.
Tested on: Zika virus
Assay: Antiviral activity against Zika virus infected in Stat1-/- mouse assessed as reduction in viral load at 4 to 8mg/kg/day, po dosed immediately following viral infection followed by daily dosing for 3 days
Format: functional, organism-based
In short: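 Stat1-/- mice infected with DENV-2 NGC-N (1x10⁵ PFU iv) or ZIKV PRVABC59 (5x10⁴ PFU sc, footpad), with oral dosing or PBS starting immediately. Serum was taken from the submandibular vein on day 3 post-infection. Viremia was measured by plaque assay and reported as individual values and mean; n = 5.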

COc1ccc(S(=O)(=O)N(CCCC(=O)C2CCCCCC2)c2ccccc2)cc1
Activity: Active
